{"data": "Published values of several laboratories", "target": "Receptor tyrosine-protein kinase erbB-4 (ERBB4, Homo sapiens, UniProt Q15303)", "note": "Each line is one published result; the experiments were not run side by side."}
{"SMILES": "COc1ccc2c(c1)O[C@H](c1ccc(OC)c(OC)c1)C[C@@H]2NC(=O)C1(c2ccc3c(c2)OC(F)(F)O3)CC1", "effect on": "cell-free assay", "technique": "competition with immobilised ligand", "concentration": "1 µM", "remaining binding [%]": 94}
{"SMILES": "COc1ncc2cc3ccccc3nc2c1C#N", "effect on": "cell-free assay", "technique": "competition with immobilised ligand", "concentration": "5 µM", "remaining binding [%]": 96}
{"SMILES": "O=C(c1ccc(Nc2ncc(Cl)c(-c3ccc(Cl)s3)n2)cc1)N1CCC(N2CCCC2)CC1", "effect on": "binding", "technique": "competition with immobilised ligand", "concentration": "1 µM", "remaining binding [%]": 100}
{"SMILES": "CN(C)c1nccc(-c2cnn3ncccc23)n1", "effect on": "binding", "concentration": "1 µM", "remaining binding [%]": 81}
{"SMILES": "CN(C)C(=O)Cn1cc(-c2nc(C3(c4ccc(-c5cnc(N)nc5)cc4)CC3)no2)cn1", "effect on": "cell-free assay", "technique": "competition with immobilised ligand", "concentration": "1 µM", "remaining binding [%]": 100}
{"SMILES": "C[C@@H](c1ccc(-n2cnc3c(N)ncnc32)cc1)N1CCc2nn(C)c(Cc3ccccc3)c2C1=O", "effect on": "binding", "technique": "competition with immobilised ligand", "concentration": "0.1 µM", "remaining binding [%]": 73}
{"SMILES": "O=C(c1ccc(Nc2nccc(-c3cc4ccccc4s3)n2)cc1)N1CCC(N2CCCC2)CC1", "effect on": "binding", "technique": "competition with immobilised ligand", "concentration": "1 µM", "remaining binding [%]": 93}
{"SMILES": "Cc1noc([C@H]2C[C@@H](c3ccc(C(F)(F)F)cc3)CN(C(=O)N3CCS(=O)(=O)C3)C2)n1", "effect on": "cell-free assay", "technique": "competition with immobilised ligand", "concentration": "1 µM", "remaining binding [%]": 100}
{"SMILES": "c1cncc(-c2cccc(Nc3nccc(NC4CCCCC4)n3)c2)c1", "effect on": "binding", "technique": "competition with immobilised ligand", "concentration": "10 µM", "remaining binding [%]": 85}
{"SMILES": "C[C@H](NC(=O)c1cnc2n1[C@](C)(Cc1ccc(C#N)cc1)C(=O)N2c1cc(Cl)c(F)c(Cl)c1)C(=O)NC1(c2ccccn2)CC1", "effect on": "cell-free assay", "technique": "competition with immobilised ligand", "concentration": "1 µM", "remaining binding [%]": 100}
{"SMILES": "Cc1cnn2ncc(-c3ccnc(N(C)C)n3)c2c1", "effect on": "binding", "concentration": "1 µM", "remaining binding [%]": 65}
{"SMILES": "COc1cc(-c2cn(C3CCc4c(F)cccc4N(CC(F)(F)F)C3=O)nn2)ccc1-n1cnc(C)c1 (stereo not shown)", "effect on": "cell-free assay", "technique": "competition with immobilised ligand", "concentration": "1 µM", "remaining binding [%]": 100}
{"SMILES": "CN(C)c1nccc(-c2cnc3ncccn23)n1", "effect on": "binding", "concentration": "1 µM", "remaining binding [%]": 89}
{"SMILES": "CC(C)(C)c1ccc(-c2nc(CBr)nn2-c2cccc(O)c2)cc1", "effect on": "cell-free assay", "technique": "competition with immobilised ligand", "concentration": "10 µM", "remaining binding [%]": 88}
{"SMILES": "N[C@H]1CCN(c2nccc(-c3cnn4ncccc34)n2)C1", "effect on": "binding", "concentration": "1 µM", "remaining binding [%]": 84}
{"SMILES": "CNC(=O)[C@@H]1CC[C@@H](n2c(-c3ccc4cnccc4c3)nc3ccc(C(=O)NCc4cccc(C(N)=O)c4)cc32)C1", "effect on": "binding", "technique": "competition with immobilised ligand", "concentration": "1 µM", "remaining binding [%]": 100}
{"SMILES": "CN(CCCC(F)(F)F)c1nccc(-c2cnn3ncccc23)n1", "effect on": "binding", "concentration": "1 µM", "remaining binding [%]": 72}
{"SMILES": "Nc1ncc2c(n1)-c1c([nH]c3ccc(C#CC4CC4)cc13)CCCC2", "effect on": "binding", "technique": "competition with immobilised ligand", "concentration": "1 µM", "remaining binding [%]": 100}
{"SMILES": "C[C@@H]1CCN(c2nccc(-c3cnn4ncccc34)n2)C1", "effect on": "binding", "concentration": "1 µM", "remaining binding [%]": 79}
{"SMILES": "N#CC1(c2ccccn2)CCN(Cc2cc(C(=O)N3CCCC3)c(=O)n3ccccc23)CC1", "effect on": "cell-free assay", "technique": "competition with immobilised ligand", "concentration": "1 µM", "remaining binding [%]": 85}
{"SMILES": "O=C(NCCCN1CCOCC1)c1ccc(Nc2ncc(Cl)c(-c3ccc(Cl)s3)n2)cc1", "effect on": "binding", "technique": "competition with immobilised ligand", "concentration": "1 µM", "remaining binding [%]": 100}
{"SMILES": "O=C(NCC1CCOCC1)c1n[nH]cc1NC(=O)c1c(F)cccc1F", "effect on": "binding", "technique": "competition with immobilised ligand", "concentration": "1 µM", "remaining binding [%]": 100}
